Reference: ChEMBL document CHEMBL1208782, “Synthesis and pharmacological validation of a novel series of non-steroidal FXR agonists” (Bioorg Med Chem Lett, 2010)
Calls of active or inactive are those of the source. No cut-off for these calls is given here.

Tests used:
[1] = Plasma concentration in db/db mouse at 1 mg/kg, iv after 240 mins; type: ADME, organism-based; set-up: dose 1 mg/kg, route intravenous; conditions: read-out: Drug uptake
Procedure, shortened: (§1)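 Single dose to mice, 5 mg/kg po or 1 mg/kg iv. Plasma was sampled at 5, 10, 30, 90 and 240 min. Only parent compound was measured, in ng/mL.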

Mus musculus [2] = experiment: Reduction in total plasma cholesterol level in db/db mouse at 1-25 mg/kg bid after 12 days; type: functional, organism-based
Procedure, shortened: (§2)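 C57BL/KSK-mLep^db/mLep^db mice were dosed orally at 1, 5 and 25 mg/kg b.i.d. for 12 days. Total plasma triglycerides and total plasma cholesterol were measured, with cholesterol reported as mg/dl. Significance was given at p<0.05, <0.01 and <0.001 levels.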

Mus musculus [3] = experiment: Volume of distribution in db/db mouse at 1 mg/kg, iv; type: ADME, organism-based; set-up: dose 1 mg/kg, route intravenous; conditions: in vivo
Procedure, shortened: (§3)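 Derived from the single-dose mouse plasma time courses of parent compound, 5-240 min. Dosing was 5 mg/kg po or 1 mg/kg iv. Volume of distribution is in mL/kg, clearance in mL/h/kg, and oral bioavailability in %.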

Liver [4] = experiment: Drug level in db/db mouse liver measured metabolites as glucuronide at 5 mg/kg, po after 240 mins; type: ADME, organism-based; set-up: dose 5 mg/kg, route oral; conditions: in vivo, 4 h
Procedure, shortened: (§4)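 Mice got a single dose, 5 mg/kg po or 1 mg/kg iv. Liver and bile were sampled 240 min after dosing. Parent carboxylic acid, its acyl-glucuronide and its taurine amide were quantified separately, in ng/mL. Glucuronide identity was confirmed by glucuronidase digestion of bile or bile extracts, which regenerated the parent.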

[5] = Clearance in db/db mouse at 1 mg/kg, iv; type: ADME, organism-based; set-up: dose 1 mg/kg, route intravenous; conditions: in vivo
Procedure, shortened: (§5)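 Mice received a single dose of 5 mg/kg po or 1 mg/kg iv. Plasma was sampled at 5, 10, 30, 90 and 240 min and the parent compound alone was measured (ng/mL). Clearance (mL/h/kg), Vd (mL/kg) and oral bioavailability were derived from these plasma profiles.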

[6] = Drug level in db/db mouse bile measured metabolites as glucuronide at 1 mg/kg, iv after 240 mins; type: ADME, organism-based; set-up: dose 1 mg/kg, route intravenous; conditions: in vivo, 4 h
Liver [7] = experiment: Drug level in db/db mouse liver measured metabolites as glucuronide at 1 mg/kg, iv after 240 mins; type: ADME, organism-based; set-up: dose 1 mg/kg, route intravenous; conditions: in vivo, 4 h; procedure, shortened: as §4
[8] = Drug level in db/db mouse bile measured metabolites as carboxylic acid at 5 mg/kg, po after 240 mins; type: ADME, organism-based; set-up: dose 5 mg/kg, route oral; conditions: in vivo, 4 h
[9] = molecular target: Peroxisome proliferator-activated receptor gamma (Homo sapiens, UniProt P37231); experiment: Agonist activity at PPARgamma-LBD expressed in HEK293 cells assessed as Gal4-DBD interaction by cellular mammalian one hybrid assay; type: functional, cell-based
[10] = Plasma concentration in db/db mouse at 5 mg/kg, po after 30 mins; type: ADME, organism-based; set-up: dose 5 mg/kg, route oral; conditions: read-out: Drug uptake; procedure, shortened: as §1
[11] = Plasma concentration in db/db mouse at 5 mg/kg, po after 5 mins; type: ADME, organism-based; set-up: dose 5 mg/kg, route oral; conditions: read-out: Drug uptake; procedure, shortened: as §1
Mus musculus [12] = experiment: Reduction in total plasma cholesterol level in db/db mouse at 1 mg/kg bid after 12 days; type: functional; procedure, shortened: as §2
[13] = Drug level in db/db mouse bile measured metabolites as glucuronide at 5 mg/kg, po after 240 mins; type: ADME, organism-based; set-up: dose 5 mg/kg, route oral; conditions: in vivo, 4 h
Liver [14] = experiment: Drug level in db/db mouse liver measured metabolites as carboxylic acid at 1 mg/kg, iv after 240 mins; type: ADME, organism-based; set-up: dose 1 mg/kg, route intravenous; conditions: in vivo, 4 h; procedure, shortened: as §4
Estrogen receptor beta = Estrogen receptor beta (Homo sapiens, UniProt Q92731); experiment: Agonist activity at ERbeta-LBD expressed in HEK293 cells assessed as Gal4-DBD interaction by cellular mammalian one hybrid assay; type: functional, cell-based
[15] = Drug level in db/db mouse bile measured metabolites as taurine amide at 1 mg/kg, iv after 240 mins; type: ADME, organism-based; set-up: dose 1 mg/kg, route intravenous; conditions: in vivo, 4 h; procedure, shortened: as §4
Mus musculus [16] = experiment: Reduction in total plasma triglyceride level in db/db mouse at 1-25 mg/kg bid after 12 days; type: functional, organism-based; procedure, shortened: as §2
[17] = Drug level in db/db mouse bile measured metabolites as taurine amide at 5 mg/kg, po after 240 mins; type: ADME, organism-based; set-up: dose 5 mg/kg, route oral; conditions: in vivo, 4 h; procedure, shortened: as §4
[18] = Oral bioavailability in db/db mouse at 5 mg/kg, po; type: ADME, organism-based; conditions: in vivo; procedure, shortened: as §3
[19] = Plasma concentration in db/db mouse at 5 mg/kg, po after 240 mins; type: ADME, organism-based; set-up: dose 5 mg/kg, route oral; conditions: read-out: Drug uptake; procedure, shortened: as §1
[20] = molecular target: Peroxisome proliferator-activated receptor alpha (Homo sapiens, UniProt Q07869); experiment: Agonist activity at PPARalpha-LBD expressed in HEK293 cells assessed as Gal4-DBD interaction by cellular mammalian one hybrid assay; type: functional, cell-based
Mus musculus [21] = experiment: Volume of distribution in db/db mouse at 5 mg/kg, po; type: ADME, organism-based; set-up: dose 5 mg/kg, route oral; conditions: in vivo; procedure, shortened: as §3
[22] = Plasma concentration in db/db mouse at 25 mg/kg bid after 24 hrs by LC/MS-MS analysis; type: ADME, organism-based; set-up: dose 25 mg/kg; conditions: read-out: Drug uptake
Procedure, shortened: (§6)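 db/db mice were dosed twice daily for 12 days. Plasma and liver concentrations were determined 4 h and 24 h after the last administration.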

[23] = Drug level in db/db mouse liver at 25 mg/kg bid after 4 hrs by LC/MS-MS analysis; type: ADME, organism-based; set-up: dose 25 mg/kg; conditions: read-out: Drug uptake; procedure, shortened: as §6
Estrogen receptor = Estrogen receptor (Homo sapiens, UniProt P03372); experiment: Agonist activity at ERalpha-LBD expressed in HEK293 cells assessed as Gal4-DBD interaction by cellular mammalian one hybrid assay; type: functional, cell-based
[24] = Plasma concentration in db/db mouse at 1 mg/kg, iv after 10 mins; type: ADME, organism-based; set-up: dose 1 mg/kg, route intravenous; conditions: read-out: Drug uptake; procedure, shortened: as §1
Liver [25] = experiment: Drug level in db/db mouse liver measured metabolites as carboxylic acid at 5 mg/kg, po after 240 mins; type: ADME, organism-based; set-up: dose 5 mg/kg, route oral; conditions: in vivo, 4 h; procedure, shortened: as §4
[26] = Plasma concentration in db/db mouse at 5 mg/kg, po after 90 mins; type: ADME, organism-based; set-up: dose 5 mg/kg, route oral; conditions: read-out: Drug uptake; procedure, shortened: as §1
[27] = Plasma concentration in db/db mouse at 1 mg/kg, iv after 30 mins; type: ADME, organism-based; set-up: dose 1 mg/kg, route intravenous; conditions: read-out: Drug uptake; procedure, shortened: as §1
[28] = Clearance in db/db mouse at 5 mg/kg, po; type: ADME, organism-based; set-up: dose 5 mg/kg, route oral; conditions: in vivo; procedure, shortened: as §5
Liver [29] = experiment: Drug level in db/db mouse liver measured metabolites as taurine amide at 1 mg/kg, iv after 240 mins; type: ADME, organism-based; set-up: dose 1 mg/kg, route intravenous; conditions: in vivo, 4 h; procedure, shortened: as §4
Liver [30] = experiment: Drug level in db/db mouse liver measured metabolites as taurine amide at 5 mg/kg, po after 240 mins; type: ADME, organism-based; set-up: dose 5 mg/kg, route oral; conditions: in vivo, 4 h; procedure, shortened: as §4

Chain of Estrogen receptor (P03372 whole entry, the tested form may be a part): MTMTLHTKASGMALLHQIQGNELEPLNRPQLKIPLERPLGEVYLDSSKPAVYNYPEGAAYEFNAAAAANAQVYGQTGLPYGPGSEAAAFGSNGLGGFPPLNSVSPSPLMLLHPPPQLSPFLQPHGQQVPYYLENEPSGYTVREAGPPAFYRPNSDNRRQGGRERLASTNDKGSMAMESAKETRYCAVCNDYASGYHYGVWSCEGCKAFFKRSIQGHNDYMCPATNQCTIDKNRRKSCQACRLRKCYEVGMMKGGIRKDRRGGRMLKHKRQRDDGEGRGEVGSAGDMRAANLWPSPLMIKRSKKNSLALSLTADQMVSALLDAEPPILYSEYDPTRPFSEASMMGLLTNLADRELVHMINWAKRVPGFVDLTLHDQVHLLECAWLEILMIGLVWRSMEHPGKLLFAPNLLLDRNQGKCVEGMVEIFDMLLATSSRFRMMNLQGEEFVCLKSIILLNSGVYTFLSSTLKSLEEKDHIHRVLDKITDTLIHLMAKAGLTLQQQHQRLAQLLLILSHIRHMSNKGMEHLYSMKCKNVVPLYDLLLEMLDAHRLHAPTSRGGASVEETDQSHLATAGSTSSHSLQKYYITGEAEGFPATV
Chain of Estrogen receptor beta (Q92731 whole entry, the tested form may be a part): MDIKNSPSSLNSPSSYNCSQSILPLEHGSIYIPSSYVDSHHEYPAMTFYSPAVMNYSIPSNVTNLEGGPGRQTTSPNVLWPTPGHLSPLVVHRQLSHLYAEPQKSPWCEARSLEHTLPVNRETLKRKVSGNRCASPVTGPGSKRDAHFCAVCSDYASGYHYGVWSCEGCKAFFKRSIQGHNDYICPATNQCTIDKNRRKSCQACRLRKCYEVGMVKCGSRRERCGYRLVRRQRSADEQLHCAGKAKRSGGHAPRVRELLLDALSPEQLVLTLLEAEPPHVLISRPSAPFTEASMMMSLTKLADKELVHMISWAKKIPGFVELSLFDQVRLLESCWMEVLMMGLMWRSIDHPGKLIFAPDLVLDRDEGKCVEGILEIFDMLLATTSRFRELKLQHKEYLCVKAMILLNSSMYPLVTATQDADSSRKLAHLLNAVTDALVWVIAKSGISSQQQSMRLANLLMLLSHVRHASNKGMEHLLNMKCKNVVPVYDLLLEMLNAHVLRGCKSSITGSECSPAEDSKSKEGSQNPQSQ
Chain of Peroxisome proliferator-activated receptor alpha (Q07869 whole entry, the tested form may be a part): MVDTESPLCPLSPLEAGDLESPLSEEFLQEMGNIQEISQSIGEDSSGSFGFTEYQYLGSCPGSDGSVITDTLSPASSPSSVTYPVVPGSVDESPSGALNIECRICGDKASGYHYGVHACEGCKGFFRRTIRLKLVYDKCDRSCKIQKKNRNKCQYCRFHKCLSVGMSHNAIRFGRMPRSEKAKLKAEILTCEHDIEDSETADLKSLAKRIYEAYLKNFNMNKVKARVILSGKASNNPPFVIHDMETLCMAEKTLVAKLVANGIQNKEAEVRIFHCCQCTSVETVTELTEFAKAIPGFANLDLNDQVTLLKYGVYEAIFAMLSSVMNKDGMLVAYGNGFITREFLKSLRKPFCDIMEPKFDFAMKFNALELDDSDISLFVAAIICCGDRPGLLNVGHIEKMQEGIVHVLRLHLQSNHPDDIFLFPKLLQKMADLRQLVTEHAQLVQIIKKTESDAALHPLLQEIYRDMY
Chain of Peroxisome proliferator-activated receptor gamma (P37231 whole entry, the tested form may be a part): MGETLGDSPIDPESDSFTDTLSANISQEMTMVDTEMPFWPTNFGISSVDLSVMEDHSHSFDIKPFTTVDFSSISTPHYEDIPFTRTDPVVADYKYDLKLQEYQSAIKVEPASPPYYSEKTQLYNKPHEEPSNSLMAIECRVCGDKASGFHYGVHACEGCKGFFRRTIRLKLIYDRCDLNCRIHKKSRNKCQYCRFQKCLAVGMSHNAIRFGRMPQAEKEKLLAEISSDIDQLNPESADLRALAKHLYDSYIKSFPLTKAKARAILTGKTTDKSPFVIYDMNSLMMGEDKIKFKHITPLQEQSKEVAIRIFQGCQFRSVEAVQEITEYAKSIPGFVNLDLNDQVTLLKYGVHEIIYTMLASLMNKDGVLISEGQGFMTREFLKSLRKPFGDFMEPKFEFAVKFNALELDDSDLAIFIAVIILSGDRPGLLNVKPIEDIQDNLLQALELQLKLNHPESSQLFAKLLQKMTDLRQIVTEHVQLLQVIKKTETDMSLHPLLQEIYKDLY

| SMILES | Activity (Mus musculus [2]) | Vd (Mus musculus [3]) [L/kg] | Drug uptake (Liver [4]) [ng/mL] | clearance [5] [mL/min/kg] | Drug uptake [6] [ng/mL] | Drug uptake [8] [ng/mL] | EC50 [9] [µM] | concentration at 0.5 h [10] [ng/mL] | concentration at 5 min [11] [ng/mL] | Drug uptake [13] [ng/mL] | Drug uptake (Liver [14]) [ng/mL] | EC50 (Estrogen receptor beta) [µM] | Drug uptake [15] [ng/mL] | Activity (Mus musculus [16]) | Drug uptake [17] [ng/mL] | bioavailability [18] [%] | concentration at 4 h [19] [ng/mL] | EC50 [20] [µM] | Vd (Mus musculus [21]) [L/kg] | concentration at 24 h [22] [µM] | further results |
| --- | --- | --- | --- | --- | --- | --- | --- | --- | --- | --- | --- | --- | --- | --- | --- | --- | --- | --- | --- | --- | --- |
| CN(Cc1ccc(C(=O)O)cc1)c1ccc(OCc2c(-c3c(Cl)cccc3Cl)noc2C2CC2)nc1C(F)(F)F | Active | 1.24 | 172 | 11.9 | 150 | 1446 | > 10 | 531 | 427 | 2807 | 23 | > 10 | 10013 | Active | 47638 | 16.1 | 52 | > 10 | 5.2 | 0.011 | concentration at 4 h [1]: 94 ng/mL; Drug uptake (Liver [7]): 17 ng/mL; Activity (Mus musculus [12]): 97.2 mg/dL; concentration at 4 h [23]: 14.8 µM; EC50 (Estrogen receptor): > 10 µM; concentration at 10 min [24]: 437 ng/mL; Drug uptake (Liver [25]): 257 ng/mL; concentration at 1.5 h [26]: 370 ng/mL; concentration at 0.5 h [27]: 325 ng/mL; CL/F [28]: 67.9 mL/min/kg |
| CC(C)c1onc(-c2c(Cl)cccc2Cl)c1COc1ccc(N(C)Cc2ccc(C(=O)O)cc2)c(C(F)(F)F)n1 | Active | 0.931 | 2872 | 16.8 | 4261 | 1697 | > 10 | 420 | 57 | 18928 | 262 | > 10 | 11927 | Active | 22443 | 16.2 | 14 | > 10 | 5.26 | 0.003 | Drug uptake (Liver [29]): 134 ng/mL; concentration at 4 h [23]: 10.4 µM; EC50 (Estrogen receptor): > 10 µM; concentration at 10 min [24]: 1600 ng/mL; Drug uptake (Liver [25]): 1512 ng/mL; concentration at 1.5 h [26]: 267 ng/mL; concentration at 0.5 h [27]: 361 ng/mL; CL/F [28]: 104 mL/min/kg; Drug uptake (Liver [30]): 372 ng/mL |
